Reference: publication PMC11476771 (BMC Nephrology, 2024)
Like-named read-outs stand apart in the source and are kept apart here.

What was measured:
Safety [1] = assay type: in vivo, human; conditions: single IV 3.0 mcg/kg
Multiple-dose phase 2 = assay type: in vivo, human; conditions: for Dose proportionality of Cmax and AUC0 − 48 (power model): 0.5, 1.0, 2.5 mcg/kg, 95% CIs included 1
Outline: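 Randomized, double-blind, placebo-controlled dose escalation in HD subjects. Sequential cohorts of 8 (6 active, 2 placebo), randomized 3:1 within strata of urine output. IV bolus given within 15 min after each of 3 HD sessions over 1 week. Serial plasma sampled days 1–8 by LC-MS/MS (LLOQ 0.1 ng/mL). Noncompartmental parameters; RAC from day 5:day 1 AUC0−48; power-model dose proportionality.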

[2] = hemodialysis patients after treatment discontinued; cited from earlier work
Safety [3] = assay type: in vivo, human; conditions: HD subjects; multiple-dose PK study
[4] = assay type: in vivo, human
Outline: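 Open-label, parallel-group, single 3.0 mcg/kg IV dose by check-in weight in NDD subjects stratified by MDRD eGFR, and in matched healthy controls. Plasma sampled predose to 72 h; urine collected in intervals to 72 h. LC-MS/MS (LLOQ 0.1 ng/mL plasma, 1.0 ng/mL urine); noncompartmental parameters. ANCOVA on ln Cmax/AUCinf (covariates age, weight, BMI, sex) gave geometric mean ratios with 90% CI. CL was regressed linearly on eGFR.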

With `CC(C)C[C@@H](NC(=O)[C@@H](Cc1ccccc1)NC(=O)[C@H](N)Cc1ccccc1)C(=O)N[C@H](CCCCN)C(=O)N1CCC(N)(C(=O)O)CC1` [difelikefalin] the Subjects with vomiting (Safety [1]; 3/36 subjects) was 8.3%, the Subjects with dizziness (Safety [1]; 4/36 subjects) was 11.1% and the “Subjects with mild headache” value (Safety [1]; 4/36 subjects) was 11.1%. The “Subjects with paresthesia (mild)” value (Safety [1]; 5/36 subjects) was 13.9%, the “Subjects reporting TEAEs” value (Safety [1]; 17/36 subjects) was 47.2% and the “Serious AEs” value (Safety [1]; all 36 subjects) was “none were serious AEs”. The “Total number of TEAEs” value (Safety [1]; all 36 subjects) was 37, the “TEAEs considered related to study drug” value (Safety [1]; all 36 subjects, number of events) was 17 and the “TEAEs of moderate severity” value (Safety [1]; number of events, most TEAEs mild) was 7. The “Dose proportionality of Cmax and AUC0 − 48 (power model)” value (Multiple-dose phase 2; HD subjects) was “slope values were all close to unity”, the “Dose proportionality of Cmax and AUC0 − 48 (power model)” value (Multiple-dose phase 2; HD subjects, listed as IV difelikefalin) was “demonstrated dose proportionality” and the “Mean t1/2, range over dose groups” value (Multiple-dose phase 2; HD subjects, day 1, 0.5-2.5 mcg/kg) was 1390 to 1870 min. For the same molecule, the “Mean accumulation ratio (RAC), range over dose groups” value (Multiple-dose phase 2; HD subjects, day 5, 3 dose groups) was 1.0–1.2, the “Increase of half-life in HD subjects compared with normal renal function” value (Multiple-dose phase 2; cross-study comparison) was “approximately 10 fold” and the “Clearance in HD subjects prior to dialysis as % of healthy subjects” value (Multiple-dose phase 2; cross-study comparison, reference is 2.5 mcg/kg HD group) was 14%. For the same molecule, the Tmax (Multiple-dose phase 2; human, in vivo, iv) was 5 min, the “Detectability in plasma after dialysis cycles” value [2] was “no longer detectable in plasma after 2 dialysis cycles” and the “Reduction of plasma concentration by a single dialysis cycle” value [2] was “approximately 83%”. For the same molecule, the “SAEs, severe TEAEs, TEAEs leading to discontinuation, deaths” value (Safety [3]) was “no SAEs, severe TEAEs, TEAEs that led to drug discontinuations, or deaths”, the “Intercept of total CL versus eGFR” value ([4]; CL value = intercept + slope * eGFR, IV 3.0 mcg/kg, 95% CI 3.734794–20.470724) was 12.1 and the “Slope of total CL versus eGFR” value ([4]; CL value = intercept + slope * eGFR, IV 3.0 mcg/kg, NDD subjects with impaired or normal renal function, 95% CI 0.482284–0.718031, P < 0.0001) was 0.6002. The “Exposure relative to healthy subjects” value ([4]; moderate renal impairment vs healthy subjects, single IV 3.0 mcg/kg) was 1.7 fold, the “Reduction of clearance compared with healthy subjects” value ([4]; moderate renal impairment, single IV 3.0 mcg/kg) was 47.0% and the “Exposure relative to healthy subjects” value ([4]; severe renal impairment vs healthy subjects, single IV 3.0 mcg/kg) was 3.3 fold. For the same molecule, the “Reduction of clearance compared with healthy subjects” value ([4]; severe renal impairment, single IV 3.0 mcg/kg) was 71.7% and the “Time of peak plasma concentration” value ([4]; single IV 3.0 mcg/kg, first post-dose PK sample, across all treatment groups) was 2 to 3 min.
